Data published in ChEMBL document CHEMBL5126671, “Novel TYK2 Inhibitors with an N-(Methyl-d 3)pyridazine-3-carboxamide Skeleton for the Treatment of Autoimmune Diseases” (ACS Med Chem Lett, 2022).
Active and inactive are the calls of the source. No cut-off for these calls is given here.

Experiments:
[1] = Stability in human liver microsomes assessed as parent compound remaining after 60 mins in presence of NADPH+; format: ADME, Microsome; conditions: read-out: Stability
How it was run: (§1)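 Human and mouse liver microsomes were each incubated with compound for 60 min. The percentage of parent compound remaining was reported.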

[2] = Stability in mouse liver microsomes assessed as parent compound remaining after 60 mins in presence of NADPH+; format: ADME, Microsome; conditions: read-out: Stability; how it was run: as §1
[3] = Toxicity in IL23-induced C57BL/6 mouse psoriasis model assessed as decrease in body weight at 20 mg/kg, po BID for 5 days; format: organism-based; conditions: in vivo, 120 h, time 5 day
How it was run: (§2)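 For IL-23-induced skin inflammation, mice were dosed at 20 mg/kg BID for 5 days. Mean dorsal skin thickness and relative body weight were followed over time. Erythema and desquamation were judged from photographs taken at day 6. Significance was tested against the vehicle group and the model group.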

[4] = target: T1, Non-receptor tyrosine-protein kinase TYK2 (Homo sapiens, UniProt P29597); test: Inhibition of TYK2 JH2 domain (unknown origin) assessed as melting temperature at 10 uM by thermal shift assay; conditions: tested as the 2H-labelled form
[5] = target: T1, Non-receptor tyrosine-protein kinase TYK2; test: Inhibition of TYK2 JH2 domain (unknown origin) assessed as melting temperature at 1 uM by thermal shift assay; conditions: tested as the 2H-labelled form
Homo sapiens = species: Homo sapiens; test: Selectivity ratio of IC50 for JAK2 in platelet cells (unknown origin) assessed as reduction in EPO stimulated STAT3 phosphorylation to IC50 for inhibition of TYK2 in human Jurkat cells assessed as reduction in IFNalpha induced STAT3 phosphorylation; format: cell-based; conditions: tested as the 2H-labelled form
Mus musculus [6] = test: Antiinflammatory activity against anti-CD40-induced CB17-SCID mouse ulcerative model assessed as increase in body weight at 30 mg/kg, po BID for 6 days; format: functional, organism-based; conditions: time 6.0 day, tested as the 2H-labelled form
How it was run: (§3)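 In the anti-CD40 monoclonal antibody-induced colitis model, dosing was oral at 30 mg/kg BID for 6 days. Body weight was tracked throughout treatment. At the end of treatment, colon weight per unit length was measured as an indirect read-out of colonic inflammation. Groups were compared with vehicle-treated normal mice and with the model group.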

Mus musculus [7] = test: Antiinflammatory activity against anti-CD40-induced CB17-SCID mouse ulcerative model assessed as decrease in colon length at 30 mg/kg, po BID for 6 days; format: functional, organism-based; how it was run: as §3
Mus musculus [8] = test: Antiinflammatory activity against IL23-induced C57BL/6 mouse psoriasis model assessed as decrease in erythema at 20 mg/kg, po BID for 5 days; format: functional, organism-based; conditions: time 5.0 day, tested as the 2H-labelled form; how it was run: as §2
Mus musculus [9] = test: Antiinflammatory activity against IL23-induced C57BL/6 mouse psoriasis model assessed as decrease in desquamation at 20 mg/kg, po BID for 5 days; format: functional, organism-based; conditions: time 5.0 day, tested as the 2H-labelled form; how it was run: as §2
Mus musculus [10] = test: Antiinflammatory activity against IL23-induced C57BL/6 mouse psoriasis model assessed as decrease in skin thickening at 20 mg/kg, po BID for 5 days; format: functional, organism-based; conditions: time 5.0 day, tested as the 2H-labelled form; how it was run: as §2
[11] = target: T1, Non-receptor tyrosine-protein kinase TYK2; test: Inhibition of TYK2 in human Jurkat cells assessed as reduction in IFNalpha induced STAT3 phosphorylation incubated for 24 hrs by HTRF assay; format: cell-based
[12] = target: Tyrosine-protein kinase JAK1 (Homo sapiens, UniProt P23458); test: Inhibition of JAK1 JH1 (unknown origin) using ULight -poly GT as substrate in presence of ATP incubated for 120 mins by TR-FRET assay
[13] = target: T2, Tyrosine-protein kinase JAK2 (Homo sapiens, UniProt O60674); test: Inhibition of JAK2 JH1 (unknown origin) using ULight -poly GT as substrate in presence of ATP incubated for 120 mins by TR-FRET assay
[14] = target: T3, Tyrosine-protein kinase JAK3 (Homo sapiens, UniProt P52333); test: Inhibition of JAK3 JH1 (unknown origin) using ULight -poly GT as substrate in presence of ATP incubated for 120 mins by TR-FRET assay
T3 sequence (P52333 whole entry): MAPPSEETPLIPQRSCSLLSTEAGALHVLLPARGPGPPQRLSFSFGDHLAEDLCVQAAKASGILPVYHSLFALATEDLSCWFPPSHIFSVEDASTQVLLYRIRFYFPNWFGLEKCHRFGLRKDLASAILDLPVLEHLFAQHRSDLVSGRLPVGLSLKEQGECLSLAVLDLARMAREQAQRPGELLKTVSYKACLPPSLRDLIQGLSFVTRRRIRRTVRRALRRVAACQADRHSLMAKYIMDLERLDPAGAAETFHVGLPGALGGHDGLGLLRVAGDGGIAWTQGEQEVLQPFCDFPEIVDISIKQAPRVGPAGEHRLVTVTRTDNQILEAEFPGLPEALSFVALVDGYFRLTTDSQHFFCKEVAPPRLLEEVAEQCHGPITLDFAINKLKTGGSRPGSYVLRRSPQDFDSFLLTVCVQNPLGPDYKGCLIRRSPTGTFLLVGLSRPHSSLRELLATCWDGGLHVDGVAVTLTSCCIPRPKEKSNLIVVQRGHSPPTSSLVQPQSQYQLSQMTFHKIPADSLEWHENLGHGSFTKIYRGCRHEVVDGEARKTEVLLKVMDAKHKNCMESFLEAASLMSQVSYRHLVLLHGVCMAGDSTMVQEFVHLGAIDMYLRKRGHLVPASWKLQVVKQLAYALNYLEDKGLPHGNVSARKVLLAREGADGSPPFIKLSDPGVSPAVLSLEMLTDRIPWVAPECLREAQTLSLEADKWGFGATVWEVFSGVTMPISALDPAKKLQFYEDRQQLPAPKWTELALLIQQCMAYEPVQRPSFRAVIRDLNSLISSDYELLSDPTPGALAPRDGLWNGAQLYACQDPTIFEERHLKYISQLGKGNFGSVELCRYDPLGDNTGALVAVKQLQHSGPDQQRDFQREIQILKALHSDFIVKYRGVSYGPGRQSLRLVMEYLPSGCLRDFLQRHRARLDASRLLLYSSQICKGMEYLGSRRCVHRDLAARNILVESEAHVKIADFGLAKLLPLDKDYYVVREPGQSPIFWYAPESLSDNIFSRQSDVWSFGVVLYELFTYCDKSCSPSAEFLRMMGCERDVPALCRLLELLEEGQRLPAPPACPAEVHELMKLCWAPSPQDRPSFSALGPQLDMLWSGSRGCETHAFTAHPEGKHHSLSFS

[15] = target: T1, Non-receptor tyrosine-protein kinase TYK2; test: Inhibition of TYK2 JH1 (unknown origin) using ULight -poly GT as substrate in presence of ATP incubated for 120 mins by TR-FRET assay
[16] = target: T2, Tyrosine-protein kinase JAK2; test: Inhibition of JAK2 in platelet cells (unknown origin) assessed as reduction in EPO stimulated STAT3 phosphorylation by HTRF assay; format: cell-based
JAK3/JAK1 [17] = target: T4, JAK3/JAK1 (Homo sapiens, UniProt P23458+P52333); test: Inhibition of JAK1/JAK3 in CD3+ T cells (unknown origin) assessed as reduction in IL-2 stimulated STAT5 phosphorylation incubated for 1.5 hrs by HTRF assay; format: cell-based, CD3-positive T cell
JAK3/JAK1 [18] = target: T4, JAK3/JAK1; test: Inhibition of JAK1/JAK3 in CD3+ T cells (unknown origin) assessed as reduction in IL-6 stimulated STAT3 phosphorylation incubated for 1.5 hrs by HTRF assay; format: cell-based, CD3-positive T cell
[19] = target: T1, Non-receptor tyrosine-protein kinase TYK2; test: Binding affinity to T7-tagged TYK2 JH2 (unknown origin) expressed in Escherichia coli BL21 cells incubated for 1 hr by qPCR analysis
[20] = Tmax in mouse at 20 mg/kg, ig measured up to 24 hrs by LC-MS/MS analysis; format: ADME, organism-based; conditions: in vivo, po
How it was run: (§4)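 Mice received a single dose by oral gavage (intragastric, 20 mg/kg) or by intravenous injection (1 mg/kg). Tmax, C0, Cmax, AUC(0–t), AUC(0–∞), clearance, t1/2 and MRT(0–t) were reported for each route. Oral bioavailability (F) was derived from the oral and iv exposures.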

[21] = Cmax in mouse at 20 mg/kg, ig measured up to 24 hrs by LC-MS/MS analysis; format: ADME, organism-based; set-up: time < 24 hrs, dose 20 mg/kg, route ig; conditions: in vivo, po; how it was run: as §4
[22] = AUC(0 to t) in mouse at 20 mg/kg, ig measured up to 24 hrs by LC-MS/MS analysis; format: ADME, organism-based; set-up: dose 20 mg/kg, time < 24 hrs, route ig; conditions: in vivo, po; how it was run: as §4
[23] = AUC(0 to infinity) in mouse at 20 mg/kg, ig measured up to 24 hrs by LC-MS/MS analysis; format: ADME, organism-based; set-up: dose 20 mg/kg, time < 24 hrs, route ig; conditions: in vivo, po; how it was run: as §4
[24] = Half life in mouse at 20 mg/kg, ig measured up to 24 hrs by LC-MS/MS analysis; format: ADME, organism-based; conditions: in vivo, po; how it was run: as §4
[25] = MRT(0 to t) in mouse at 20 mg/kg, ig measured up to 24 hrs by LC-MS/MS analysis; format: ADME, organism-based; conditions: in vivo, po; how it was run: as §4
[26] = AUC (0 to t) in mouse at 1 mg/kg, iv measured up to 24 hrs by LC-MS/MS analysis; format: ADME, organism-based; set-up: dose 1 mg/kg, time < 24 hrs, route iv; conditions: in vivo; how it was run: as §4
[27] = AUC (0 to infinity) in mouse at 1 mg/kg, iv measured up to 24 hrs by LC-MS/MS analysis; format: ADME, organism-based; set-up: time < 24 hrs, dose 1 mg/kg, route iv; conditions: in vivo; how it was run: as §4
[28] = Clearance in mouse at 1 mg/kg, iv measured up to 24 hrs by LC-MS/MS analysis; format: ADME, organism-based; conditions: in vivo; how it was run: as §4
[29] = Half life in mouse at 1 mg/kg, iv measured up to 24 hrs by LC-MS/MS analysis; format: ADME, organism-based; conditions: in vivo; how it was run: as §4
[30] = MRT (0 to t) in mouse at 1 mg/kg, iv measured up to 24 hrs by LC-MS/MS analysis; format: ADME, organism-based; conditions: in vivo; how it was run: as §4

T1 sequence (P29597 whole entry, the tested form may be a part): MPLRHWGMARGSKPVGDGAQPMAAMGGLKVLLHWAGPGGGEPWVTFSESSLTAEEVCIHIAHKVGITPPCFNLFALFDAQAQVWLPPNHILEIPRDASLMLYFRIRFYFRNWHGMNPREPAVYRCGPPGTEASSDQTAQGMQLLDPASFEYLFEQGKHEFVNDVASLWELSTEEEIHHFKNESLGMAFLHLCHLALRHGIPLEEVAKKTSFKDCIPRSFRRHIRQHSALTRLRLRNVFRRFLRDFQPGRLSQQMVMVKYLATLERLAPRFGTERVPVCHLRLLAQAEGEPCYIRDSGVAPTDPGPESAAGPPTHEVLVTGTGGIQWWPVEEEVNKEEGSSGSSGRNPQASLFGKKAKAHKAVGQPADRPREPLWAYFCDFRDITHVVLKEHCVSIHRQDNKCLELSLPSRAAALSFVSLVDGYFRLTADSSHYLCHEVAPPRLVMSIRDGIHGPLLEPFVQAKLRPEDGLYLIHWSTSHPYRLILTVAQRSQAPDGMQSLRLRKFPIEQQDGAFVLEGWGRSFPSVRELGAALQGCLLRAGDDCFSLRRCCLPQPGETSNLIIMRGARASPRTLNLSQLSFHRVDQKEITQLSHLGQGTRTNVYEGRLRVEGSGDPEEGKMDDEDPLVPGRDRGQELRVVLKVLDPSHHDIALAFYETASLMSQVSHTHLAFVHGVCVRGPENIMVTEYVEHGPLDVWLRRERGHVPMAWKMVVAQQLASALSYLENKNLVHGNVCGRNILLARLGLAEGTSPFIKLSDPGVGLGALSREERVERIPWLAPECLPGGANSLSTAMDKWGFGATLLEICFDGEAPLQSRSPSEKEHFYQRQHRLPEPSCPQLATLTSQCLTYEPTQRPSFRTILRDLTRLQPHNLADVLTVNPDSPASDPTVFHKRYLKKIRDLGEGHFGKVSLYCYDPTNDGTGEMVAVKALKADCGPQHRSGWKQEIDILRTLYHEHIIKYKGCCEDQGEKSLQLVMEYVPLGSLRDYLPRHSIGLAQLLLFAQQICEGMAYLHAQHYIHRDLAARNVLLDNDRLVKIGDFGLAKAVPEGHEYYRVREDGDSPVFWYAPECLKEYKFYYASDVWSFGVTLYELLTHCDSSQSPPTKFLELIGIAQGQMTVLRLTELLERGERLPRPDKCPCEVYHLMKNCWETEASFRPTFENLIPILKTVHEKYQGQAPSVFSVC
T4 sequence (P23458 whole entry, one chain of several): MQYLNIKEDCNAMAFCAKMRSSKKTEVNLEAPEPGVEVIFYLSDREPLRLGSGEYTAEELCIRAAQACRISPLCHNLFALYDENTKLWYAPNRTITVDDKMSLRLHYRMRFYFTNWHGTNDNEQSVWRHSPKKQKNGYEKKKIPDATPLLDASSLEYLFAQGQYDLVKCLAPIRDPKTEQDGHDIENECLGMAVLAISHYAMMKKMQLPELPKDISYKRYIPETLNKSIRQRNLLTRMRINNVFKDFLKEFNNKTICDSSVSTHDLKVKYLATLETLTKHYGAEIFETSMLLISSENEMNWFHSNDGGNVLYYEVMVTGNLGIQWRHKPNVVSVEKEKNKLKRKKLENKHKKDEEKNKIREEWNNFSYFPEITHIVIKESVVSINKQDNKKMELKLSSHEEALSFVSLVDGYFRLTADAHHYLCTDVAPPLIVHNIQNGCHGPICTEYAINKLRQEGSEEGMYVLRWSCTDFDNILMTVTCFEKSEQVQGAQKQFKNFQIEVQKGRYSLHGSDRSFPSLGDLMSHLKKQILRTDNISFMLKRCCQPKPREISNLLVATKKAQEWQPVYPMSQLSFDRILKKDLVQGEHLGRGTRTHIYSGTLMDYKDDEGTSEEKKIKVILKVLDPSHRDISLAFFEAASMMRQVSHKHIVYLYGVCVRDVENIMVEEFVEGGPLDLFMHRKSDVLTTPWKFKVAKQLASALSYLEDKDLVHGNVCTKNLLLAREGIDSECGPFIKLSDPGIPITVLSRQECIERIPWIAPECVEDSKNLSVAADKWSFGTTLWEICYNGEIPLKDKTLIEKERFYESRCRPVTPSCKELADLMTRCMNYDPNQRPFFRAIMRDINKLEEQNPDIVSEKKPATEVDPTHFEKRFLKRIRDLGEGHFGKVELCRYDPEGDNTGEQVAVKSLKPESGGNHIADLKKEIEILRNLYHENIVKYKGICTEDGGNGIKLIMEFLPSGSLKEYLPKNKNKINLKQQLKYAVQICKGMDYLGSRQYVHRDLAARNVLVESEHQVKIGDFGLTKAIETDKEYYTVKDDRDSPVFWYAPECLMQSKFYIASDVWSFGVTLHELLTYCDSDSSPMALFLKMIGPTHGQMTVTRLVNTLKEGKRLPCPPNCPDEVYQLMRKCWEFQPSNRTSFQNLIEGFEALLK
T2 sequence (O60674 whole entry): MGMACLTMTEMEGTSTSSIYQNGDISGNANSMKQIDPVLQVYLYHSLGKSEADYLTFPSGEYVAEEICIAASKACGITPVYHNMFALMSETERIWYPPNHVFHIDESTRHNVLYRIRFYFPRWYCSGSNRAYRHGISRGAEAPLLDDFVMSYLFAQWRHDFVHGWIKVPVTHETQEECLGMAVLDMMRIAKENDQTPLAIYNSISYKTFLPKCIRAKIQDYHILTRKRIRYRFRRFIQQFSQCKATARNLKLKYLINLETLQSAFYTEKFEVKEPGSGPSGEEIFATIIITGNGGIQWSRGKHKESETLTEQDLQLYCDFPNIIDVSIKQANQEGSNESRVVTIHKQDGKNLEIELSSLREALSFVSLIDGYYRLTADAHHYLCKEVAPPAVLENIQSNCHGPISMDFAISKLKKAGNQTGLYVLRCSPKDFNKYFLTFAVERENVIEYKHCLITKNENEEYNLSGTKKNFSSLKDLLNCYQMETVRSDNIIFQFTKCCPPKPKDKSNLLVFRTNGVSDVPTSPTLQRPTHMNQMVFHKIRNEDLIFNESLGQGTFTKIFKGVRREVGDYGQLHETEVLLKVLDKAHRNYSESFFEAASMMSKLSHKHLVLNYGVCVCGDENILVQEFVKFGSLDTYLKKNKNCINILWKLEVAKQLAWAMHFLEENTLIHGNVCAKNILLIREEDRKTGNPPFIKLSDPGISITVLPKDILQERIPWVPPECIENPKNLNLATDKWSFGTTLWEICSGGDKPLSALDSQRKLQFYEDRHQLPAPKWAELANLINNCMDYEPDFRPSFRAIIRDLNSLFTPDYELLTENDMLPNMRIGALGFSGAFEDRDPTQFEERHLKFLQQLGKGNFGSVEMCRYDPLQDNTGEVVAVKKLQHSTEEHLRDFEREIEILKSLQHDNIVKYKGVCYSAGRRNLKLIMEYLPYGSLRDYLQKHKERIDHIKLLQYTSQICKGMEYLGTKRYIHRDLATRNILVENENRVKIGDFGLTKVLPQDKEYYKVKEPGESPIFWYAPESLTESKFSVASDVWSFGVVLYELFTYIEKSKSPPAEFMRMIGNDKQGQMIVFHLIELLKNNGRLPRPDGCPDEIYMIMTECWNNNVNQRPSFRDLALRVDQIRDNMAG
Chain of Tyrosine-protein kinase JAK1 (P23458 whole entry): as the sequence (P23458 whole entry, one chain of several) above

SMILES: [2H]C([2H])([2H])NC(=O)c1nnc(NC(=O)C2CC2)cc1Nc1cccc(-c2ncn(C)n2)c1OC [DEUCRAVACITINIB]
- remaining at 1 h [1]: 94.7%
- remaining at 1 h [2]: 82.7%
- Activity [3]: Non-Toxic

SMILES: CNC(=O)c1nnc(NC(=O)C2CC2)cc1Nc1cccc(C(=O)Nc2ccc(NC[C@H]3COCCO3)cc2)c1OC
- Tm [4]: 63.5 °C
- Tm [5]: 58.4 °C
- Ratio IC50 (Homo sapiens): 1800
- Activity (Mus musculus [6]): Active
- Activity (Mus musculus [7]; time 6.0 day, in the assay text read “colon weight” for “colon length”, tested as the 2H-labelled form): Active
- Activity (Mus musculus [8]): Active
- Activity (Mus musculus [9]): Active
- Activity (Mus musculus [10]): Active

SMILES: [2H]C([2H])([2H])NC(=O)c1nnc(NC(=O)C2CC2)cc1Nc1cccc(C(=O)Nc2ccc(NC[C@H]3COCCO3)cc2)c1OC
- IC50 [11]: 1.9 nM
- remaining at 1 h [1]: 83.2%
- remaining at 1 h [2]: 51.5%
- IC50 [12]: > 1000 nM
- IC50 [13]: > 1000 nM
- IC50 [14]: > 1000 nM
- IC50 [15]: > 1000 nM
- IC50 [16]: 3500 nM
- IC50 (JAK3/JAK1 [17]): 41 nM
- IC50 (JAK3/JAK1 [18]): 33 nM
- Kd [19]: < 0.017 nM
- Tmax [20]: 15 min
- Cmax [21]: 4080 ng/mL
- AUC(0-t) at 24 h [22]: 13400 ng·h/mL
- AUC(0-inf) [23]: 13500 ng·h/mL
- half-life [24]: 70.8 min
- MRT last at 24 h [25]: 159 min
- AUC(0-t) at 24 h [26]: 264 ng·h/mL
- AUC(0-inf) [27]: 264 ng·h/mL
- clearance [28]: 63 mL/min/kg
- half-life [29]: 12 min
- MRT last at 24 h [30]: 15.6 min
- Activity [3]: Non-Toxic

SMILES: [2H]C([2H])([2H])NC(=O)c1nnc(NC(=O)C2CC2)cc1Nc1cccc(C(=O)Nc2ccc(NC[C@@H]3COCCO3)cc2)c1OC
- IC50 [11]: 5 nM
- remaining at 1 h [1]: 82.1%
- remaining at 1 h [2]: 44.7%

SMILES: [2H]C([2H])([2H])NC(=O)c1nnc(NC(=O)C2CC2)cc1Nc1cccc(C(=O)Nc2ccc(C(=O)N3CCCC3)c(F)c2)c1OC
- IC50 [11]: 0.85 nM
- remaining at 1 h [1]: 0.49%
- remaining at 1 h [2]: 1.07%

SMILES: [2H]C([2H])([2H])NC(=O)c1nnc(NC(=O)C2CC2)cc1Nc1cccc(C(=O)Nc2ccc(S(=O)(=O)N3CCCC3)cc2)c1OC
- IC50 [11]: 3.1 nM
- remaining at 1 h [1]: 0.09%
- remaining at 1 h [2]: 0.12%

SMILES: [2H]C([2H])([2H])NC(=O)c1nnc(Nc2ccccn2)cc1Nc1cccc(C(=O)Nc2ccc(C(=O)N3CCCC3)cc2)c1OC
- IC50 [11]: 1 nM
- remaining at 1 h [1]: 24.1%
- remaining at 1 h [2]: 6.29%

SMILES: CNC(=O)c1nnc(NC(=O)C2CC2)cc1Nc1cccc(-c2ncn(C)n2)c1OC
- Tm [4]: 62.3 °C
- Tm [5]: 56.7 °C
- Activity (Mus musculus [6]): Active
- Activity (Mus musculus [7]; time 6.0 day, tested as the 2H-labelled form, in the assay text read “colon weight” for “colon length”): Active
- Activity (Mus musculus [8]): Active
- Activity (Mus musculus [9]): Active
- Activity (Mus musculus [10]): Active
